Reference: ChEMBL document CHEMBL1165950, “Design and synthesis of new potent anticancer pyrazoles with high FLT3 kinase inhibitory selectivity” (Bioorg Med Chem, 2010)

Assays:
Type in all cases: functional
SNB-19 [1] = assay: Cytotoxicity against human SNB19 cells assessed as cell growth at 0.01 uM after 48 hrs by sulforhodamine B assay; conditions: SNB-19, 48 h, read-out: Activity
M14 [2] = assay: Cytotoxicity against human M14 cells assessed as cell growth at 0.001 uM after 48 hrs by sulforhodamine B assay; conditions: M14, 48 h, read-out: Activity
SNB-19 [3] = assay: Cytotoxicity against human SNB19 cells assessed as cell growth at 100 nM after 48 hrs by sulforhodamine B assay; conditions: SNB-19, 48 h, read-out: Activity
EKVX [4] = assay: Growth inhibition of human EKVX cells after 48 hrs by sulforhodamine B assay; conditions: for CC50: read-out: LC50 (the source's name)
How it was run: (§1)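 NCI five-dose SRB assay in RPMI 1640 with 5% FBS and 2 mM L-glutamine. Cells were preincubated 24 h, then exposed 48 h at 37 °C to five concentrations (10-fold or half-log serial dilutions from DMSO stocks). TCA fixation, SRB staining, and absorbance at 515 nm followed. IC50 was taken where [(Ti−Tz)/(C−Tz)]×100 = 50, with Tz as time-zero cell density.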

OVCAR-4 = assay: Cytotoxicity against human OVCAR4 cells assessed as cell growth at 1 uM after 48 hrs by sulforhodamine B assay; conditions: OVCAR-4, 48 h, read-out: Activity
NCI/ADR-RES [5] = assay: Cytotoxicity against human NCI/ADR-RES cells assessed as cell growth at 10 uM; conditions: read-out: Activity
How it was run: (§2)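 NCI-60 screen: cells grown in RPMI 1640 with 5% FBS and 2 mM L-glutamine, plated at 5000–40,000 cells/well according to doubling time, and preincubated 24 h at 37 °C, 5% CO2. The single 10 µM dose (DMSO stock) was added, then incubated 48 h. Cells were TCA-fixed and stained with 0.4% SRB, read at 515 nm, and growth % calculated against time-zero and control plates.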

BT-549 = assay: Cytotoxicity against human BT549 cells assessed as cell growth at 0.01 uM after 48 hrs by sulforhodamine B assay; conditions: BT-549, 48 h, read-out: Activity
How it was run: (§3)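 NCI-60 five-dose screen. Cells were grown in RPMI 1640 with 5% FBS and 2 mM L-glutamine, plated at 5000–40,000 cells/well and preincubated for 24 h. Time-zero plates were TCA-fixed. DMSO-solubilized drug was added at five concentrations (10-fold or ½-log serial dilutions) for 48 h at 37 °C, 5% CO2. Cells were TCA-fixed, stained with 0.4% SRB and read at 515 nm. Percent growth used time-zero, control and test absorbances.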

K562 = assay: Cytotoxicity against human K562 cells assessed as cell growth at 0.001 uM after 48 hrs by sulforhodamine B assay; conditions: K562, 48 h, read-out: Activity
SN12C = assay: Growth inhibition of human SN12C cells after 48 hrs by sulforhodamine B assay
How it was run: (§4)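 NCI 60-cell screen, five-dose mode. Cells grown in RPMI 1640 with 5% FBS and 2 mM L-glutamine and plated at 5000-40,000 cells/well according to doubling time. After 24 h preincubation, a Tz plate was TCA-fixed. Five concentrations (10-fold or 1/2 log dilutions) were applied for 48 h at 37 °C. SRB staining read at 515 nm. IC50 taken from [(Ti-Tz)/(C-Tz)]×100 = 50.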

MOLT-4 [6] = assay: Cytotoxicity against human MOLT4 cells assessed as cell growth at 0.001 uM after 48 hrs by sulforhodamine B assay; conditions: MOLT-4, 48 h, read-out: Activity
LOX IMVI = assay: Cytotoxicity against human LOXIMVI cells assessed as cell growth at 10 uM; conditions: read-out: Activity; how it was run: as §2
OVCAR-8 [7] = assay: Cytotoxicity against human OVCAR8 cells assessed as cell growth at 0.01 uM after 48 hrs by sulforhodamine B assay; conditions: OVCAR-8, 48 h, read-out: Activity
UACC-62 = assay: Cytotoxicity against human UACC62 cells assessed as cell growth at 10 uM after 48 hrs by sulforhodamine B assay; conditions: UACC-62, 48 h, read-out: Activity
Malme-3M = assay: Cytotoxicity against human MALME-3M cells assessed as cell growth at 1 uM after 48 hrs by sulforhodamine B assay; conditions: read-out: Activity
[8] = Growth inhibition of human Hs 578T cells after 48 hrs by sulforhodamine B assay; conditions: for CC50: read-out: LC50 (the source's name); how it was run: as §4
A498 [9] = assay: Cytotoxicity against human A498 cells assessed as cell growth at 0.001 uM after 48 hrs by sulforhodamine B assay; conditions: A498, 48 h, read-out: Activity; how it was run: as §3
NCI-H322M = assay: Cytotoxicity against human NCI-H322M cells assessed as cell growth at 10 uM; conditions: read-out: Activity; how it was run: as §2
HCC 2998 = assay: Cytotoxicity against human HCC2998 cells assessed as cell growth at 0.01 uM after 48 hrs by sulforhodamine B assay; conditions: HCC 2998, 48 h, read-out: Activity
HT-29 = assay: Cytotoxicity against human HT-29 cells assessed as cell growth at 0.01 uM after 48 hrs by sulforhodamine B assay; conditions: HT-29, 48 h, read-out: Activity
RXF 393 = assay: Cytotoxicity against human RXF393 cells assessed as cell growth at 10 uM; conditions: read-out: Activity; how it was run: as §2
M14 [10] = assay: Cytotoxicity against human M14 cells assessed as cell growth at 1 uM after 48 hrs by sulforhodamine B assay; conditions: M14, 48 h, read-out: Activity
MCF7 = assay: Cytotoxicity against human MCF7 cells assessed as cell growth at 0.01 uM after 48 hrs by sulforhodamine B assay; conditions: MCF7, 48 h, read-out: Activity
NCI/ADR-RES [11] = assay: Cytotoxicity against human NCI/ADR-RES cells assessed as cell growth at 0.01 uM after 48 hrs by sulforhodamine B assay; conditions: read-out: Activity
MOLT-4 [12] = assay: Cytotoxicity against human MOLT4 cells assessed as cell growth at 1 uM after 48 hrs by sulforhodamine B assay; conditions: MOLT-4, 48 h, read-out: Activity
OVCAR-8 [13] = assay: Cytotoxicity against human OVCAR8 cells assessed as cell growth at 10 uM; conditions: read-out: Activity; how it was run: as §2
COLO 205 = assay: Cytotoxicity against human COLO205 cells assessed as cell growth at 1 uM after 48 hrs by sulforhodamine B assay; conditions: COLO 205, 48 h, read-out: Activity; how it was run: as §3
SW-620 = assay: Growth inhibition of human SW620 cells after 48 hrs by sulforhodamine B assay; conditions: SW-620, 48 h; for CC50: read-out: LC50 (the source's name); how it was run: as §4
A498 [14] = assay: Growth inhibition of human A498 cells after 48 hrs by sulforhodamine B assay; conditions: A498, 48 h; how it was run: as §1
EKVX [15] = assay: Cytotoxicity against human EKVX cells assessed as cell growth at 10 uM; conditions: read-out: Activity
How it was run: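 Single-dose NCI-60 screen at 10 µM. Cells were grown in RPMI 1640 with 5% FBS and 2 mM L-glutamine, then treated for 48 h at 37 °C. Protein was measured by SRB staining with absorbance at 515 nm. Percentage growth was recorded, and inhibition percentage was calculated as 100 minus growth percentage.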

SMILES | growth at 0.01 µM (SNB-19 [1]) | growth at 0.001 µM (M14 [2]) | growth at 0.1 µM (SNB-19 [3]) | GI50 (EKVX [4]) | TGI (EKVX [4]) | CC50 (EKVX [4]) | growth at 1 µM (OVCAR-4) | growth at 10 µM (NCI/ADR-RES [5]) | growth at 0.01 µM (BT-549) | growth at 0.001 µM (K562) | GI50 (SN12C) | LC50 (SN12C) | TGI (SN12C) | growth at 0.001 µM (MOLT-4 [6]) | growth at 10 µM (LOX IMVI) | growth at 0.01 µM (OVCAR-8 [7]) | growth at 10 µM (UACC-62) | growth at 1 µM (Malme-3M) | GI50 [8] | TGI [8] | also measured
COc1cc(C)cc(-c2nn(CC#N)cc2-c2ccnc(-c3ccc(N(C)C)cc3)c2)c1 | 97% | 96% | 35% | 0.696 µM | > 10 µM | > 100 µM | 21% | -28% | 100% | 66% | 0.73 µM | > 100 µM | 33.1 µM | 102% | 5.2% | 97% | -8% | 61% | 0.264 µM | 0.695 µM | CC50 [8]: > 100 µM; growth at 0.001 µM (A498 [9]): 91%; growth at 10 µM (NCI-H322M): 41.1%; growth at 0.01 µM (HCC 2998): 107%; growth at 0.01 µM (HT-29): 105%; growth at 10 µM (RXF 393): -17.1%; growth at 1 µM (M14 [10]): -7%; growth at 0.01 µM (MCF7): 38%; growth at 0.01 µM (NCI/ADR-RES [11]): 99%; growth at 1 µM (MOLT-4 [12]): 13%; growth at 10 µM (OVCAR-8 [13]): 12%; growth at 1 µM (COLO 205): -74%; GI50 (SW-620): 0.332 µM; TGI (SW-620): > 100 µM; CC50 (SW-620): > 100 µM; GI50 (A498 [14]): 0.246 µM; LC50 (A498 [14]): > 100 µM; TGI (A498 [14]): 0.818 µM; growth at 10 µM (EKVX [15]): 41%
Cc1cc(O)cc(-c2nn(CC#N)cc2-c2ccnc(-c3ccc(N(C)C)cc3)c2)c1 | 95% | 96% | 93% | 3.92 µM | 92.8 µM | > 100 µM | 27% | 6.33% | 91% | 100% | 4.28 µM | > 100 µM | 30 µM | 100% | 33.7% | 97% | -80% | 27% | 2.13 µM | 7 µM | CC50 [8]: > 100 µM; growth at 0.001 µM (A498 [9]): 101%; growth at 10 µM (NCI-H322M): 94.1%; growth at 0.01 µM (HCC 2998): 88%; growth at 0.01 µM (HT-29): 96%; growth at 10 µM (RXF 393): 64.7%; growth at 1 µM (M14 [10]): -39%; growth at 0.01 µM (MCF7): 89%; growth at 0.01 µM (NCI/ADR-RES [11]): 96%; growth at 1 µM (MOLT-4 [12]): 11%; growth at 10 µM (OVCAR-8 [13]): 45%; growth at 1 µM (COLO 205): -59%; GI50 (SW-620): 2.83 µM; TGI (SW-620): 17.5 µM; CC50 (SW-620): > 100 µM; GI50 (A498 [14]): 3.03 µM; LC50 (A498 [14]): > 100 µM; TGI (A498 [14]): 13.4 µM; growth at 10 µM (EKVX [15]): 71.6%
COc1cc(C)cc(-c2c(-c3ccnc(-c4ccc(N(C)C)cc4)c3)cnn2CC#N)c1 | 44% | 95% | 27% | 0.29 µM | > 100 µM | > 100 µM | 31% | -15.4% | 44% | 104% | 0.398 µM | > 100 µM | > 100 µM | 96% | 4.55% | 28% | 16% | 40% | 0.166 µM | > 100 µM | CC50 [8]: > 100 µM; growth at 0.001 µM (A498 [9]): 94%; growth at 10 µM (NCI-H322M): 58.9%; growth at 0.01 µM (HCC 2998): 30%; growth at 0.01 µM (HT-29): 26%; growth at 10 µM (RXF 393): 23.3%; growth at 1 µM (M14 [10]): -9%; growth at 0.01 µM (MCF7): 56%; growth at 0.01 µM (NCI/ADR-RES [11]): 80%; growth at 1 µM (MOLT-4 [12]): -2%; growth at 10 µM (OVCAR-8 [13]): 25.4%; growth at 1 µM (COLO 205): 3%; GI50 (SW-620): 0.0394 µM; TGI (SW-620): > 100 µM; CC50 (SW-620): > 100 µM; GI50 (A498 [14]): 0.132 µM; LC50 (A498 [14]): > 100 µM; TGI (A498 [14]): > 100 µM; growth at 10 µM (EKVX [15]): 45.8%
